# Article PMC3443740 (Journal of immunology (Baltimore, Md. : 1950), 2012)
# How the values were obtained:
# panel of 121 kinases = assay: kinase selectivity profiling; format: biochemical; details: panel of 121 kinases in vitro; Ruxolitinib at 0.1 μM
# MARK3 = MARK3 (Homo sapiens, UniProt P27448); assay: in vitro protein kinase assay, MARK3; format: biochemical; details: 1 μM Ruxolitinib
# BMDMs [1] = assay: IFNβ induced IL-10 and IL-6 transcription in BMDMs; format: cell-based, mouse; details: 0.5 μM Ruxolitinib, 500 Units/ml IFNβ, wild type BMDMs
# Procedure, shortened: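 Wild-type mouse BMDMs were grown 7 d from bone marrow in DMEM with 10% heat-inactivated FBS and 5 ng/ml mCSF, then replated and used 24 h later. Cells were pretreated 1 h with 0.5 µM test compound, then given 500 U/ml IFN-β for varying times. IL-10 or IL-6 mRNA was measured by SYBR green Q-PCR, normalised to 18s against unstimulated wild-type controls. Four mice, independent cultures.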
# BMDMs [2] = assay: LPS induced pro-inflammatory cytokine production in BMDMs; format: cell-based, mouse
# Procedure, shortened: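 BMDMs came from wild-type, IL-10 knockout or IFNαβR knockout mice and were pretreated 1 h with 0.5 µM test compound. Stimulation was 100 ng/ml LPS over a time course, or LPS ± 100 ng/ml IL-10 for 6 h in IL-10 knockout cells. Secreted TNF-α, IL-6, IL-12p40 and IL-12p70 were measured by Luminex multiplex, and the matching mRNAs (IL-12p35 for p70) by 18s-normalised Q-PCR. Four mice per genotype.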
# BMDMs [3] = assay: LPS induced signaling in BMDMs, immunoblotting; format: cell-based, mouse; details: 0.5 μM Ruxolitinib, 100 ng/ml LPS
# Procedure, shortened: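 Wild-type mouse BMDMs were pretreated 1 h with 0.5 µM test compound, then stimulated with 100 ng/ml LPS for varying times. Cells were lysed directly in SDS sample buffer and run on 10% polyacrylamide gels, then transferred to nitrocellulose. Blots were probed for total and phospho STAT3 (Y705, S727), phospho-STAT1 Y701, ERK1/2, p38, phospho-JNK, phospho-p105 and IκBα, with HRP secondaries and ECL detection.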
# IRAK1 = IRAK1 (Homo sapiens, UniProt P51617); assay: in vitro protein kinase assay, IRAK1; format: biochemical; details: 1 μM Ruxolitinib
# TrkA = TrkA (Homo sapiens, UniProt P04629); assay: in vitro protein kinase assay, TrkA; format: biochemical; details: read-out: inhibition of TrkA
# BMDMs [4] = assay: LPS induced IL-10 mRNA; format: cell-based, mouse; details: 100 ng/ml LPS
# Procedure, shortened: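 BMDMs came from wild-type or IFNαβR knockout mice, cultured 7 d with mCSF and used 24 h after replating. They were pretreated 1 h with test compound (0.5 µM or 5 µM), then given 100 ng/ml E. coli O26:B6 LPS over a time course. IL-10 mRNA was measured by Q-PCR (18s-normalised) and secreted IL-10 by multiplex assay. SD from independent cultures of four mice.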
# phospho Tyr705 STAT3 = details: BMDMs, 100 ng/ml IL-10 30 min
# phospho-Y701 STAT1 = details: BMDMs, 500 Units/ml IFNβ 30 min
# DBA/1J mice = details: IP LPS, 5mg/kg Tofacitinib, ref [50]; cited from earlier work
# [5] = 0.5 μM Ruxolitinib, 100 ng/ml LPS
# [6] = 0.5 μM Ruxolitinib, 100 ng/ml LPS 6 h
# [7] = 0.5 μM Ruxolitinib, wild type BMDMs
# TrkA, sequence (P04629 33-796, species assumed): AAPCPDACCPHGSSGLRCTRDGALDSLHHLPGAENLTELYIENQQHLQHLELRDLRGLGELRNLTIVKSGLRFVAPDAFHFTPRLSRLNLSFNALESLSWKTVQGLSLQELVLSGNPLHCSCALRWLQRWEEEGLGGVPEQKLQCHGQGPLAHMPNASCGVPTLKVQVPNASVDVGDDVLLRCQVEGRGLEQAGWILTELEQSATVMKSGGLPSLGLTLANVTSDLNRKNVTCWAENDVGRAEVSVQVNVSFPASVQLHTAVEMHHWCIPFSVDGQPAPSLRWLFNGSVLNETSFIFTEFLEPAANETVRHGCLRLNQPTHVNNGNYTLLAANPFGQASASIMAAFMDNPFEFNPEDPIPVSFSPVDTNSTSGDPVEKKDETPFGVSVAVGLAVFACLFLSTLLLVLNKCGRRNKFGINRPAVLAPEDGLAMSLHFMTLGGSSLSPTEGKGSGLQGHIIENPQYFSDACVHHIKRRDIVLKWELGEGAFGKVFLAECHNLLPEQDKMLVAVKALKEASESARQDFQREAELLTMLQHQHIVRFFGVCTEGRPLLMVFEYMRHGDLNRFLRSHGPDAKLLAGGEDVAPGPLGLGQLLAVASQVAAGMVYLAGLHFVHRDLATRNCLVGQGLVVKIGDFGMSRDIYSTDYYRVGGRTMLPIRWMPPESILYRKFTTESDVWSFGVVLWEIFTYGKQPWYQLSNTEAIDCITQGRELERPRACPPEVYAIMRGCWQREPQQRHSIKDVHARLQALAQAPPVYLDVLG
# IRAK1, sequence (P51617 whole entry, species assumed): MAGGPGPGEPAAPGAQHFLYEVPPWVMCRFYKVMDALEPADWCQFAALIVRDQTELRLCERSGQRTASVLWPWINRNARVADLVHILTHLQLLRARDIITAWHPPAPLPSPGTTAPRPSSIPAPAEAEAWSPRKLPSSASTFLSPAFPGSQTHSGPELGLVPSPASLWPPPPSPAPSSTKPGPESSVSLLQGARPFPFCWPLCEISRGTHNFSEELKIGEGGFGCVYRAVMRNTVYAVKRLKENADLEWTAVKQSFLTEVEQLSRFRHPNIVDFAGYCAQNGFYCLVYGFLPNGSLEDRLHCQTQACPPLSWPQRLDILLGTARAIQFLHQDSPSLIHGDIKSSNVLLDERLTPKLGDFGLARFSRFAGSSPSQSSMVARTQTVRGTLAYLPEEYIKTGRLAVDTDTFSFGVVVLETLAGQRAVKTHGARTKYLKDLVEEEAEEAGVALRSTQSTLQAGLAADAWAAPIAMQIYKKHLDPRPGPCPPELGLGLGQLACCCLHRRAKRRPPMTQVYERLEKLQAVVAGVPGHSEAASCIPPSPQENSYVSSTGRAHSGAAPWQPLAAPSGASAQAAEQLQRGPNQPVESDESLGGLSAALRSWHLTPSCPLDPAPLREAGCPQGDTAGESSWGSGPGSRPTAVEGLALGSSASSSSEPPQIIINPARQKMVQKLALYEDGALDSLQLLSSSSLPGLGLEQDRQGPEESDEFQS
# MARK3, sequence (P27448 whole entry, species assumed): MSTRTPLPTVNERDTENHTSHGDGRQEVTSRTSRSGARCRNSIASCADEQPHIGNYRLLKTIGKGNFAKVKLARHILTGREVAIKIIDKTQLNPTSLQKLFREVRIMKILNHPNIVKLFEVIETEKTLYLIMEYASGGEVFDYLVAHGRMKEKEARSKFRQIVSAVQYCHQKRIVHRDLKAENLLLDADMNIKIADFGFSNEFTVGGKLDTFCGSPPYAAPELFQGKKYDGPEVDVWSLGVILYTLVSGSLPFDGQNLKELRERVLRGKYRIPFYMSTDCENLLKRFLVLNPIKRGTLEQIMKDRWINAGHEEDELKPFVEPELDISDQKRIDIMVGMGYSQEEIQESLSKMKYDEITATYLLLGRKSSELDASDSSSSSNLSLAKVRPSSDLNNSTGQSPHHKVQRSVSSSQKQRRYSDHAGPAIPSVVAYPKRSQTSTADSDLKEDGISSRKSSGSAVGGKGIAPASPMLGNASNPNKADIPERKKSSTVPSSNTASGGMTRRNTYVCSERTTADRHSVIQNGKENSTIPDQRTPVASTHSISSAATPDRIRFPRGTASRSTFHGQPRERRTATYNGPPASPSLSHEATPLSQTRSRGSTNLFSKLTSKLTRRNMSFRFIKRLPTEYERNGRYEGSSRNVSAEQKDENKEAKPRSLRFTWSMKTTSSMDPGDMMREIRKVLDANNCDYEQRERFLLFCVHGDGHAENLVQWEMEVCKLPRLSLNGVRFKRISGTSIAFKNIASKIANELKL
smiles,measurement,setting,value
N#C/C(=C/c1ccc(O)c(O)c1)C(=O)NCc1ccccc1 [AG-490],selectivity in kinase panel,panel of 121 kinases,could also block several Ser/Thr kinases
N#CC[C@H](C1CCCC1)n1cc(-c2ncnc3[nH]ccc23)cn1 [Ruxolitinib],activity against MARK3,MARK3,weak activity
same,IFNβ induced IL-10 transcription,BMDMs [1],greatly reduced
same,IFNβ stimulated IL-6 transcription,BMDMs [1],inhibited
same,IL-6 production from IFNαβR knockout macrophages,BMDMs [2]; [5],increased
same,IL-6 production from wild type cells,BMDMs [2]; [5],increased
same,TNFα production in IL-10 knockout cells,BMDMs [2]; [5],little effect
same,peak amount of LPS-induced IL-12 mRNA in IL-10 knockout cells,BMDMs [2]; [5],decreased
same,secreted levels of IL-6 in wild type and IL-10 knockout cells,BMDMs [2]; [5],intermediate between the wild type and IL-10 knockout cells
same,production of IL-6 by LPS in IL-10 knockout BMDMs,BMDMs [2]; [6],moderately decreased
same,production of TNFα by LPS in IL-10 knockout BMDMs (decrease),BMDMs [2]; [6],to a lesser extent
same,TNFα mRNA and secreted protein levels in wild type cells,"BMDMs [2]; 0.5 μM Ruxolitinib, 100 ng/ml LPS, to similar values as IL-10 knockout BMDMs",increased
same,inhibitory effects of IL-10 on TNFα and IL-6 production,"BMDMs [2]; IL-10 knockout BMDMs, 0.5 μM Ruxolitinib, LPS and 100 ng/ml IL-10 6 h",blocked
same,LPS induced STAT1 Y701 phosphorylation,BMDMs [3],blocked
same,"TLR4 induced activation of the ERK1/2, p38 or JNK MAPK cascades",BMDMs [3],did not affect
same,"activation of the NFκB pathway (IκBα degradation, p105 and IκBα phosphorylation)",BMDMs [3],no major affects
same,phosphorylation of STAT3 on S727,BMDMs [3],not blocked
same,phosphorylation of STAT3 on Y705 in response to LPS,BMDMs [3],completely blocked
same,activity against IRAK1,IRAK1,weak activity
same,inhibition at 0.1 µM,TrkA,> 50%
same,IL-10 levels secreted from IFNαβR knockout macrophages,BMDMs [4]; 0.5 μM Ruxolitinib,did not affect
same,IL-10 secreted into the media at later time points (8 to 24 h),BMDMs [4]; [7],decrease
same,IL-10 secretion at 4 h,BMDMs [4]; [7],unaffected
same,initial transcription of IL-10,BMDMs [4]; [7],did not affect
same,transcription of IL-10 at later time points,BMDMs [4]; [7],reduce
C[C@@H]1CCN(C(=O)CC#N)C[C@@H]1N(C)c1ncnc2[nH]ccc12 [Tofacitinib],IL-6 secretion following 24h of LPS stimulation,BMDMs [2]; Tofacitinib,increased
same,TNF and IL-12 production in response to a prolonged stimulation with LPS,BMDMs [2]; Tofacitinib at a concentration able to inhibit STAT3 phosphorylation,increased
same,IL-10 stimulated STAT3 phosphorylation,phospho Tyr705 STAT3,able to block
same,IFNβ stimulated STAT1 phosphorylation,phospho-Y701 STAT1,able to block
same,plasma IL-10 levels,DBA/1J mice,increased
same,"plasma levels of TNF, IL-6 and IL-12",DBA/1J mice,reduced
same,IL-10 mRNA at later time points,BMDMs [4]; 5 μM Tofacitinib,inhibited
same,IL-10 secretion at 8 and 16h after LPS stimulation,BMDMs [4]; 5 μM Tofacitinib,decreased
same,initial phase of IL-10 transcription,BMDMs [4]; 5 μM Tofacitinib,did not affect
